Entries after “also recorded” stand apart in the source; their conditions may differ. Read-outs that look alike come from different tables or passages of the source.
Key:
SARS-CoV-2 [1] = settings: cited from earlier work; for EC50, inhibit SARS-CoV-2 replications in vitro: entry inhibitors
influenza [2] = settings: read-out: Observed EC50, influenza replication; A549 cells; cited from earlier work
SARS-CoV-2 [3] = settings: hamster; cited from earlier work
ACE2 = ACE2 expression in Vero E6 cells; type: cell-based; settings: 48 h, RNA-seq, western blot
influenza [4] = assay: Predicted anti-influenza EC50 by pEC50 = pIC50 + Log Fic; settings: A549, read-out: Predicted EC50 (anti-influenza)
[5] = IV injection of RDV, rhesus macaques
SARS-CoV-2 [6] = settings: cited from earlier work
[7] = IV injection of RDV, mice
[8] = IV injection of RDV, nonhuman primates; cited from earlier work
[9] = tested on: multidrug resistance-associated protein 4 (MRP4); settings: ref 28 (RDV), FDA Office of Clinical Pharmacology Review (GS-441524); cited from earlier work
RdRp of SARS-CoV-2 = settings: read-out: IC50, inhibition of RdRp of SARS-CoV-2; active form of RDV; cited from earlier work
SARS-CoV-2 [10] = settings: rhesus macaque, cited from earlier work
Calu-3 cells = assay: Cytotoxicity; type: cell-based
Summary of the method: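 Calu-3 cells were grown in medium supplemented with 1% non-essential amino acids and 1% sodium pyruvate at 37 °C, 5% CO2. Cells were seeded and cultured for 24 h, then exposed to test compound for 48 h. CCK8 solution was added at 10% and incubated 15 min to read viability.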

SARS-CoV-2 M^pro = SARS-CoV-2 M^pro (Severe acute respiratory syndrome coronavirus 2, UniProt P0DTD1); settings: cited from earlier work

SMILES: NC(=O)c1nc(F)c[nH]c1=O [FAV, Favipiravir]
- Fic (Vero E6 cells; Vero E6, Fic = fu,cell x Kp): 0.03371
- Drug accumulation with verapamil (P-gp inhibitor) (Vero E6 cells; Vero E6 cells): increased FAV accumulation
- EC50 (SARS-CoV-2 [1]; read-out: Observed EC50, SARS-CoV-2 replication, Vero E6): 65 to 400 µM
- EC50 (influenza [2]): 3 µM
- Infectious titers in the lung (SARS-CoV-2 [3]): reduction of infectious titers in the lung
- ACE2 expression (ACE2): reduced angiotensin-converting enzyme 2 (ACE2) expression
- Fic (A549 cells): 0.03145
- EC50 (influenza [4]): 3.2 µM

SMILES: CCN(CC)CCCC(C)Nc1ccnc2cc(Cl)ccc12 (centres unmarked) [CQ, Chloroquine]
- Drug accumulation with verapamil (P-gp inhibitor) (Vero E6 cells): facilitated accumulation
- EC50, inhibit SARS-CoV-2 replications in vitro (SARS-CoV-2 [1]): low micromolar

SMILES: N#C[C@@]1(c2ccc3c(N)ncnn23)O[C@H](CO)[C@@H](O)[C@H]1O [GS-441524]
- Lung concentration of GS-441524 relative to its predicted EC50 [5]: 10 fold
- SARS-CoV-2 replication in vivo (SARS-CoV-2 [6]; oral administration of GS-441524, mouse model): inhibit SARS-CoV-2 replication in vivo
- Lung concentration of GS-441524 relative to its predicted EC50 [7]: 10 fold
- Bloodstream concentration of GS-441524 relative to RDV [8]: 1000 fold
- Substrate of MRP4 [9]: not a substrate

SMILES: N#C[C@@]1(c2ccc3c(N)ncnn23)O[C@H](COP(=O)(O)OP(=O)(O)OP(=O)(O)O)[C@@H](O)[C@H]1O [GS-443902]
- IC50 (RdRp of SARS-CoV-2): 0.032 µM

SMILES: CCC(CC)COC(=O)[C@H](C)N[P@](=O)(OC[C@H]1O[C@@](C#N)(c2ccc3c(N)ncnn23)[C@H](O)[C@@H]1O)Oc1ccccc1 [RDV, Remdesivir]
- Antiviral activity in vivo (SARS-CoV-2 [10]; RDV): strong antiviral activities
- Drug accumulation with ceefourin (MRP4 inhibitor) (Vero E6 cells; Vero E6 cells): significantly increased RDV accumulation
- Drug accumulation with verapamil (P-gp inhibitor) (Vero E6 cells; Vero E6 cells): significantly increased RDV accumulation
- Virus titer in the lung / antiviral activity in vivo (SARS-CoV-2 [6]; RDV, mouse): successfully reduce virus titer in the lung; also recorded: strong antiviral activities
- Drug accumulation with ceefourin (MRP4 inhibitor) (A549-ACE2 cells): Neither verapamil nor ceefourin changed RDV accumulation
- Drug accumulation with verapamil (P-gp inhibitor) (A549-ACE2 cells): Neither verapamil nor ceefourin changed RDV accumulation
- Substrate of MRP4 [9]: substrate

SMILES: COc1ccc(CCN(C)CCCC(C#N)(c2ccc(OC)c(OC)c2)C(C)C)cc1OC (centres unmarked) [verapamil]
- Cytotoxicity (Calu-3 cells): strong cytotoxicity

SMILES: CCN(CCO)CCCC(C)Nc1ccnc2cc(Cl)ccc12 (centres unmarked) [HCQ, hydroxychloroquine]
- Infectious titers in lungs (SARS-CoV-2 [10]): failed to reduce infectious titers
- Drug accumulation with verapamil (P-gp inhibitor) (Vero E6 cells; Vero E6 cells): facilitated accumulation
- EC50, inhibit SARS-CoV-2 replications in vitro (SARS-CoV-2 [1]): low micromolar
- Inhibition of M^pro activities at 200 μM (SARS-CoV-2 M^pro): slightly inhibited
- Infectious titers in lungs (SARS-CoV-2 [3]): failed to reduce infectious titers

Reference: PMC9753181 (ACS Omega, 2022)
